Reference: ChEMBL document CHEMBL4725346, “Syntheses and Evaluation of New Bisacridine Derivatives for Dual Binding of G-Quadruplex and i-Motif in Regulating Oncogene c-myc Expression” (J Med Chem, 2020)
Active and inactive are the calls of the source. The rule behind the calls is not given here.

What was measured:
[1] = Stabilization of 5'-FAM/3'-TAMRA labeled c-myc promoter i-motif DNA FPy33T (unknown origin) assessed as change in melting temperature at 1 uM by FRET assay (reference value: 53.2 degreeC)
Outline: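 FRET melting of dual FAM/TAMRA-labelled FPy33T annealed in 1× BPES (30 mM potassium phosphate, 1 mM EDTA, 100 mM KCl), pH 5.5. Final 0.2 µM DNA with or without ligand. Excitation 470 nm, emission 530 nm, read every 1 °C over 37–99 °C. ΔTm taken against DNA alone.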

[2] = Stabilization of c-myc promoter i-motif DNA Py33 (unknown origin) assessed as decrease in negative peak intensity at pH 5.5 measured at 260 nanometer by CD spectroscopy
Outline: (§1)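 Py33 at 1 µM in 1× BPES pH 5.5 (pH 6.8 random-coil reference), with or without ligand. Annealed at 95 °C for 5 min, cooled, kept at 4 °C overnight. CD spectra in a 4 mm cuvette over 230–350 nm, three scans averaged, buffer-corrected; peaks followed at 288 and 260 nm.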

[3] = Stabilization of c-myc promoter i-motif DNA Py33 (unknown origin) assessed as reduction in appearance of random coil confirmation at pH 5.5 by CD spectroscopy; outline: as §1
[4] = Stabilization of c-myc promoter i-motif DNA Py33 (unknown origin) by 1H NMR spectra analysis
Outline: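 1D ¹H NMR titration with water suppression at 25 °C on a 600 MHz spectrometer. DNA at 0.5 mM in 10% D₂O/90% H₂O: Pu27 in 10 mM Tris-HCl pH 7.4, Py33 in 1× BPES pH 6.4. Annealed at 95 °C for 5 min before titration; ligand stock in d₆-DMSO.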

Quadruplex DNA [5] = experiment: Binding affinity to c-myc promoter G-quadruplex DNA Pu27 (unknown origin) at 50 uM by isothermal titration calorimetry; assay type: nucleic-acid assay
Outline: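 ITC at 20 °C on degassed solutions. Cell held preformed DNA ([…]). Syringe held ligand in the same buffer (50 μM for Pu27, 20 μM for Py33). 28 injections of 10 μL at 4 min intervals. Heats of dilution from ligand-into-buffer runs subtracted before model fitting.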

HeLa = experiment: Antiproliferative activity against human Hela cells after 48 hrs by MTT assay; assay type: functional, cell-based
Outline: (§2)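 Cells seeded at 5.0×10^3 per well, pre-incubated 12 h at 37 °C, 5% CO2, then exposed to compounds for 48 h; DMSO-only control. MTT (2.5 mg/mL) added for 4 h, formazan dissolved in DMSO, absorbance at 570 nm. Each dose tested in triplicate; IC50 from percentage survival relative to negative control.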

HCT-116 = experiment: Antiproliferative activity against human HCT-116 cells after 48 hrs by MTT assay; assay type: functional, cell-based; conditions: HCT-116, 48 h; outline: as §2
SiHa [6] = experiment: Antiproliferative activity against human SiHa cells after 48 hrs by MTT assay; assay type: functional, cell-based; outline: as §2
Quadruplex DNA [7] = experiment: Binding affinity to c-myc mutated promoter G-quadruplex/i-motif (unknown origin) expressed in human SiHa cells assessed as reduction in c-myc transcription by measuring decrease in ratio of renilla/firefly luciferase activity at 0.025 to 0.1 uM after 48 hrs by dual-luciferase reporter assay; assay type: cell-based; conditions: dose microM 0.025-0.1, time 48.0 hrs
Outline: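 SiHa cells transfected with 200 ng psiCHECK2 plasmid carrying wild-type, mutant or deleted c-myc promoter. Compounds added 8 h after transfection, then incubated 48 h at 37 °C. Cells washed with ice-cold PBS; Renilla/firefly activity ratio read by dual-luciferase assay.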

Quadruplex DNA [8] = experiment: Binding affinity to c-myc promoter G-quadruplex/i-motif in human SiHa cells assessed as reduction in c-myc mRNA level at 2.5 uM incubated for 24 hrs by qRT-PCR analysis; assay type: cell-based; parameters: scale not given: the % may be the effect or the level left
Outline: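 SiHa cells at 0, 0.625, 1.25 and 2.5 μM for 24 h; DMSO control. Total RNA extracted with TRIzol. 1.5 μg RNA reverse-transcribed with oligo dT18 and M-MLV (42 °C 60 min). PCR of 30 cycles (95/58/72 °C), products run on 1.2% agarose. β-actin as internal control; three repeats.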

SiHa [9] = experiment: Effect on stability of c-myc RNA in human SiHa cells at 2.5 uM in presence of actinomycin D by RT-PCR method; assay type: functional, cell-based
Outline: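 SiHa cells seeded at 2×10^5 per well, grown 24 h, then treated with 5 µg/mL actinomycin D plus 2.5 µM compound. Total RNA extracted at the indicated time points for RT-PCR.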

Quadruplex DNA [10] = experiment: Binding affinity to c-myc promoter G-quadruplex/i-motif in human CA46 cells assessed as reduction in c-myc mRNA transcription at 0.16 to 2.5 uM incubated for 24 hrs; assay type: cell-based; conditions: dose microM 0.16-2.5, time 24.0 hrs
Quadruplex DNA [11] = experiment: Binding affinity to c-myc promoter G-quadruplex/i-motif in human SiHa cells assessed as reduction in c-myc expression at 1.25 uM incubated for 24 hrs by Western blot analysis; assay type: cell-based; parameters: scale not given: the % may be the effect or the level left
Outline: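 SiHa cells treated 24 h at 0, 0.625, 1.25 and 2.5 μM, then lysed in buffer with 1 mM PMSF. Protein measured by BCA, equal loads run on 8% gel and blotted to PVDF. Probed with anti-c-MYC and anti-β-actin (loading control), HRP anti-rabbit secondary, chemiluminescence read-out.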

SiHa [12] = experiment: Induction of cell cycle arrest in human SiHa cells assessed as accumulation of cells at G0/G1 phase at 0.15 uM after 24 hrs by propidium iodide staining based flow cytometry (reference value: 42.28%); assay type: functional
SiHa [13] = experiment: Induction of cell cycle arrest in human SiHa cells assessed as accumulation of cells at G0/G1 phase at 0.30 uM after 24 hrs by propidium iodide staining based flow cytometry (reference value: 42.28%); assay type: functional; conditions: dose 0.3 µM
SiHa [14] = experiment: Induction of cell cycle arrest in human SiHa cells assessed as accumulation of cells at G2/M phase at 0.60 uM after 24 hrs by propidium iodide staining based flow cytometry (reference value: 29.71%); assay type: functional; conditions: dose 0.6 µM
SiHa [15] = experiment: Induction of apoptosis in human SiHa cells assessed as necrotic cells at 1.2 uM after 24 hrs by annexin V/FITC-propidium iodide staining-based flow cytometric method ( Rvb = 0.1%); assay type: functional
SiHa [16] = experiment: Induction of apoptosis in human SiHa cells assessed as decrease in caspase-9 level incubated for 24 hrs by Western blot analysis; assay type: functional, cell-based; conditions: dose microM 0.6-2.4, time 24.0 hrs
CA46 [17] = experiment: Antiproliferative activity against human CA46 cells after 48 hrs by MTT assay; assay type: functional, cell-based
CA46 [18] = experiment: Induction of apoptosis in human CA46 cells at 0.6 to 2.4 uM after 24 hrs by propidium iodide staining based flow cytometry; assay type: functional, cell-based; conditions: dose microM 0.6-2.4, time 24.0 hrs
[19] = Toxicity in BALB/c nude mouse xenografted with human SiHa cells assessed as effect on spleen weight at 15 mg/kg, ip administered once per 2 days for 18 days; assay type: organism-based; conditions: in vivo, 432 h, time 18 day
Outline: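 SiHa tumour fragments passaged from donor mice implanted in the underarm of female BALB/c nude mice (six per group). Compound given at 15 mg/kg ip once every two days for 18 days, with saline and cisplatin 0.2 mg/kg control groups. Body weight recorded every two days; at day 18 mice were sacrificed and organs weighed.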

ΔTm [1]: 11 °C
Activity [2]: Active
Activity [3]: Active
Activity [4]: Active
Kd (Quadruplex DNA [5]): 810 nM
IC50 (HeLa): 450 nM
IC50 (HCT-116): 150 nM
SMILES: Cc1ccc2nc3ccc(C)cc3c(NCCCNCCNCCCNc3c4cc(C)ccc4nc4ccc(C)cc34)c2c1
IC50 (SiHa [6]): 1220 nM
Activity (Quadruplex DNA [7]): inactive
Activity (Quadruplex DNA [8]): < 76.9%
Activity (SiHa [9]): inactive
Activity (Quadruplex DNA [10]): inactive
Activity (Quadruplex DNA [11]): < 39.8%
Activity (SiHa [12]): 37.96%
Activity (SiHa [13]): 30.44%
Activity (SiHa [14]): 56.91%
Activity (SiHa [15]): 4.6%
Activity (SiHa [16]): Dose-dependent effect
Activity (CA46 [17]): inactive
Activity (CA46 [18]): inactive
Activity [19]: Non-Toxic
